CYP2C9 activ – CYP2C9 (human) activation; 1.4% of 96,000 active; recombinant CYP2C9, luciferin-H conversion, luminescence; active compounds read high; factor 1 = untreated enzyme, 0 = blocked; activation factor at 5 µM; P11712;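 active means activation factor of 2 or more for CYP2C9 at a 5 µM dose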;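 further: 0 = sulfaphenazole-blocked wells and 1 = vehicle-only wells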
Cav3 T inh – blocks human Cav3.2 T-type calcium channel | O95180 | Cav3.2-expressing cells, Fluo-4 calcium fluorescence FDSS; active compounds read low | B-score at 10 µM | 4% of 100,000 active | AID 449739;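 active means single-dose well whose peak fluorescence ratio is a statistical outlier from its plate by either plate-standardised score or position-corrected B-score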
Rev-RRE block – inhibitors of HIV-1 Rev-RRE RNA interaction; Rev peptide-RRE RNA binding, FRET; inhibition, % at 8 µM; 0.79% of 97,000 active; AID 704;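 active means inhibition above the screen-wide mean plus 3 SD, cut at about 35% in these data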;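 further: 0% = median DMSO wells and 100% = median Neomycin B control wells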
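Test system: labelled RRE RNA duplex and labelled Rev peptide. Times: 5 min compound–RNA preincubation, then 15 min with peptide, 25 °C. Doses: single-dose 8 µM. Measured by: FRET, excitation 480 nm, emission 540 nm donor and 671 nm acceptor. Measure: % inhibition of FRET ratio versus controls.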
CYP2C19 activ – activators of human cytochrome P450 2C19; 96,000 tested, under 10 active; recombinant CYP2C19, luciferin-H EGE luminescence; active compounds read high; 0 = fully inhibited enzyme, 1 = untreated enzyme; AID 1025; activation factor at 5 µM;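 active means activation factor of at least 2 at 5 µM in the primary screen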;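 further: 0 = wells with 2.5 mM tranylcypromine and 1 = vehicle-only wells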
Target sequence (P33261 whole entry, looked up): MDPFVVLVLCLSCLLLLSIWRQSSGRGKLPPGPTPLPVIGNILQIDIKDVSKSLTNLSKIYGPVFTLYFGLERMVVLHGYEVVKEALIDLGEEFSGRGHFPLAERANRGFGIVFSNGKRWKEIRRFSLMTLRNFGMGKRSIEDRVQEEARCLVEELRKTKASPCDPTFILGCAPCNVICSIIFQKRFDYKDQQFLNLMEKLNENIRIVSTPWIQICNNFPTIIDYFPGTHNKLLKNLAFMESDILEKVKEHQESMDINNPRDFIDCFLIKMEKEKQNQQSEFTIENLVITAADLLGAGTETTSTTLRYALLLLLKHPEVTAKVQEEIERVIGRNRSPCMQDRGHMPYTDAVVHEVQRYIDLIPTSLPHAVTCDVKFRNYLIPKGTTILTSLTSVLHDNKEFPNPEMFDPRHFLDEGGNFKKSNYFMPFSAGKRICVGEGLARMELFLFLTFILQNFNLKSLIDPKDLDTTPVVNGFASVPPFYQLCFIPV
CYP2C9 inh – blocks human cytochrome P450 2C9; CYP2C9 Supersomes, luciferin-H conversion, luminescence; inhibition, % at 5 µM; 20% of 96,000 active; AID 777;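 active means blocking of liver enzyme CYP2C9 beyond about 50% at 5 µM, limit read from the data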
CYP2C19 inh – blocks human cytochrome P450 2C19; inhibition, % at 5 µM; CYP2C19 Supersomes, luciferin-H EGE luminescence, 30 min; AID 778; 21% of 96,000 active;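 active means CYP2C19 inhibition above a set limit at 5 µM in the primary screen, cut at about 50% in these data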;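 further: plate controls were negative control wells for no effect and 2.5 mM tranylcypromine positive control for full effect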
Starred values were filed as active, the others as inactive. The list is a sample of the results.

Screening O=C(Nc1sccc1C(=O)N1CCOCC1)c1cccnc1 returned CYP2C9 activ 1.1, Cav3 T inh 0.58, Rev-RRE block 7, CYP2C19 activ 1, CYP2C9 inh -10 and CYP2C19 inh -4.
For CS(=O)(=O)N(Cc1ccc(Cl)cc1)c1ccc(C(=O)NCCC2=CCCCC2)cc1 the results were CYP2C9 activ 0.9, Cav3 T inh -0.3, Rev-RRE block 9, CYP2C19 activ 1.1, CYP2C9 inh 6 and CYP2C19 inh -12.
For Cc1ccc(S(=O)(=O)Cc2cccc(C(=O)N3CCOCC3)c2)cc1 the results were CYP2C9 activ 1.2, Cav3 T inh 0.78, Rev-RRE block -2, CYP2C19 activ 1, CYP2C9 inh -21 and CYP2C19 inh -1.
For Cn1c(=O)c2c(nc(CN3CCN(c4ccccc4)CC3)n2CCc2ccccc2)n(C)c1=O the results were Cav3 T inh -5.7* and Rev-RRE block 0.
CCCCC(CC)C(=O)NCCc1ccc(S(N)(=O)=O)cc1 (configuration not stated) was read as CYP2C9 activ 0.4, Cav3 T inh -0.016, Rev-RRE block 0, CYP2C19 activ 0.9, CYP2C9 inh 59* and CYP2C19 inh 9.
`CC(=O)Nc1nc(C)c(-c2csc(Nc3cccc([N+](=O)[O-])c3)n2)s1` gave CYP2C9 activ 0.1, Cav3 T inh 1.1, Rev-RRE block 3, CYP2C19 activ 0.2, CYP2C9 inh 89* and CYP2C19 inh 83*.
Screening O=C(NNC(=O)c1ccc(SCC2CCCO2)c([N+](=O)[O-])c1)c1ccc(F)cc1 (configuration not stated) returned CYP2C9 activ 0.8, Cav3 T inh -0.076, Rev-RRE block -5, CYP2C19 activ 1, CYP2C9 inh 19 and CYP2C19 inh -3.
For CC(C)(C)CC(=O)Nc1cccc2c1CCCC2 the results were CYP2C9 activ 0.9, Cav3 T inh -0.045, Rev-RRE block 6, CYP2C19 activ 0.5, CYP2C9 inh 8 and CYP2C19 inh 46.
Screening Cc1ccc(S(=O)(=O)N2CCCC2C(=O)Nc2ccc(O)cc2)cc1 (configuration not stated) returned CYP2C9 activ 1.5, Cav3 T inh 1.5, CYP2C19 activ 0.9, CYP2C9 inh -45 and CYP2C19 inh 9.
`CCOC(=O)c1ccccc1NS(=O)(=O)c1ccc(S(=O)(=O)N2CCCC2)cc1` gave CYP2C9 activ 0.1, Cav3 T inh -0.63, CYP2C19 activ 0, CYP2C9 inh 91* and CYP2C19 inh 97*.
`O=C1c2oc3ccc(Cl)cc3c(=O)c2C(c2ccccn2)N1CCCN1CCOCC1` (configuration not stated) gave CYP2C9 activ 0.9, Cav3 T inh 0.72, CYP2C19 activ 1, CYP2C9 inh 9 and CYP2C19 inh 4.
`O=C1Nc2ccccc2C(O)(C(=O)NCc2ccc3c(c2)OCO3)N1c1ccccc1` (configuration not stated) gave CYP2C9 activ 1, Cav3 T inh -0.78, CYP2C19 activ 0.8, CYP2C9 inh -4 and CYP2C19 inh 21.
`Cc1ccccc1C1CC(c2ccccc2)Nc2ncnn21` (configuration not stated) gave CYP2C9 activ 0.9, Rev-RRE block 2, CYP2C19 activ 0.6, CYP2C9 inh 10 and CYP2C19 inh 36.
COc1cccc(/C=N/NC(=O)C(=O)NCc2ccco2)c1O was read as CYP2C9 activ 0.9, Cav3 T inh -0.04, Rev-RRE block 1, CYP2C19 activ 0.9, CYP2C9 inh 12 and CYP2C19 inh 13.
For O=C(CSc1nc2c(c(=O)n1-c1ccc(Br)cc1)SCC2)Nc1nccs1 the results were CYP2C9 activ 0.7, Rev-RRE block 1, CYP2C19 activ 0.4, CYP2C9 inh 27 and CYP2C19 inh 61*.
For CCOc1ccccc1C(=O)NCC(=O)OCC(=O)c1ccc2c(c1)OCCO2 the results were CYP2C9 activ 1.7, Cav3 T inh -0.27, Rev-RRE block 6, CYP2C19 activ 1, CYP2C9 inh -68 and CYP2C19 inh -5.
Screening CCN1C(=O)C(O)(CC(=O)c2cc(C)ccc2C)c2ccccc21 (configuration not stated) returned CYP2C9 activ 1, Cav3 T inh -1.2, Rev-RRE block -2, CYP2C19 activ 0.6, CYP2C9 inh -2 and CYP2C19 inh 44.
Screening CCOC(=O)c1ccccc1NC(=O)CSc1nc2ccccc2n1CC(=O)N1CCCC1 returned CYP2C9 activ 0.1, Cav3 T inh -0.1, Rev-RRE block 12, CYP2C19 activ 0.2, CYP2C9 inh 87* and CYP2C19 inh 82*.
